We go through two compounds from ChEMBL document CHEMBL3585248, “Amorfrutins Are Natural PPARγ Agonists with Potent Anti-inflammatory Properties” (J Nat Prod, 2015).

SMILES strings stand for the structures. The source made the active and inactive calls. The rule behind the calls is not given here.

Data set [1] concerns HT-29. In words: Cytotoxicity against human HT-29 cells assessed as cell viability up to 5 uM after 54 hrs by CytoTox-Glo assay. Format: cell-based. Conditions: ht-29, 54 h.
In data set [2] the test system is HT-29. In words: Cytotoxicity against human HT-29 cells assessed as reduction in cell viability after 54 hrs by CytoTox-Glo assay. The conditions noted are these: HT-29, 54 h.
Data set [3] deals with HT-29. In words: Cytotoxicity against human HT-29 cells assessed as cell viability at 10 uM after 54 hrs by CytoTox-Glo assay. Format: cell-based. The conditions noted are these: ht-29, 54 h.
Data set [4] concerns the target T1, Peroxisome proliferator-activated receptor gamma (Homo sapiens) (UniProt P37231).
T1 sequence (whole entry): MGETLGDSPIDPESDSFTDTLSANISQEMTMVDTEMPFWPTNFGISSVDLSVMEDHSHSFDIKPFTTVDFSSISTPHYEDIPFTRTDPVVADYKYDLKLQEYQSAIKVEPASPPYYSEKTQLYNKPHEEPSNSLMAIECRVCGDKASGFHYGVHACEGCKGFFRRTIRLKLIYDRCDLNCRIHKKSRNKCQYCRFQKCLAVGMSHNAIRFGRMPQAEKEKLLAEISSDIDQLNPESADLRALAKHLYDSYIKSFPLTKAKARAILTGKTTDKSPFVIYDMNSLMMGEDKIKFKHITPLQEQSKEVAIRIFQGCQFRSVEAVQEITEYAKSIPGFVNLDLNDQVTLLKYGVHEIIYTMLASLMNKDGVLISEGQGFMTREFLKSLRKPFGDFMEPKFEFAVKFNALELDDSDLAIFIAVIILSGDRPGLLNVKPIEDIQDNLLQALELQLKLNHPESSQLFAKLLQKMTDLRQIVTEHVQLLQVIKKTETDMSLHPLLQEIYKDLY
In words: Agonist activity at PPARgamma in human HT29 cells assessed as reduction in TNFalpha-induced COX2 gene expression at 10 uM after 48 hrs by real-time qPCR analysis. It counts as cell-based. The conditions noted are these: HT-29. In outline: (§1)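 HT-29 cells pretreated 48 h with 10 μM compound in 0.1% DMSO, then stimulated 6 h with 1 ng/mL TNF-α. Total RNA isolated with DNase digestion, reverse-transcribed, then SYBR Green qPCR run for 40 cycles. Expression normalized to GAPDH by 2−ΔΔCt and reported relative to DMSO-treated cells. Biological triplicates, mean ± SD; one-way ANOVA with Dunnett's test.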

Data set [5] has as its target T1, Peroxisome proliferator-activated receptor gamma (Homo sapiens). In words: Agonist activity at PPARgamma in human HT29 cells assessed as reduction in TNFalpha-induced GROalpha gene expression at 10 uM after 48 hrs by real-time qPCR analysis. Conditions: HT-29. Format: cell-based. In outline: as §1
Data set [6] shares this target. In words: Agonist activity at PPARgamma in human HT29 cells assessed as reduction in TNFalpha-induced IL8 gene expression at 10 uM after 48 hrs by real-time qPCR analysis. Format: cell-based. The conditions noted are these: HT-29. In outline: as §1
In general terms: Real-time PCR tracks product formation cycle by cycle.

Data set [7] shares this target. In words: Agonist activity at PPARgamma in human HT29 cells assessed as reduction in TNFalpha-induced MIP3alpha gene expression at 10 uM after 48 hrs by real-time qPCR analysis. It counts as cell-based. Conditions: HT-29. In outline:
as §1

Data set [8] shares this target. In words: Agonist activity at PPARgamma in human HT29 cells assessed as reduction in TNFalpha-induced GROgamma gene expression at 10 uM after 48 hrs by real-time qPCR analysis. Conditions: HT-29. Format: cell-based. In outline: as §1
Data set [9] has the same target. In words: Agonist activity at PPARgamma in human HT29 cells assessed as reduction in TNFalpha-induced IL-1beta gene expression at 10 uM after 48 hrs by real-time qPCR analysis. It counts as cell-based. The conditions noted are these: HT-29. In short, it runs like this: as §1
The target is the same in data set [10]. In words: Agonist activity at PPARgamma in human HT29 cells assessed as reduction in TNFalpha-induced IL8 gene expression in PPARgamma knockdown human HT29 cells at 10 uM after 48 hrs by real-time qPCR analysis. The conditions noted are these: HT-29. Format: cell-based. In outline:
(§2)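 PPARγ knocked down in HT-29 cells by transfection with 30 nM siRNA, with negative-control siRNA alongside. Cells then given 10 μM compound for 48 h and 1 ng/mL TNF-α for 6 h. Marker mRNA measured by SYBR Green qPCR, normalized to GAPDH by 2−ΔΔCt. Biological triplicates.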

Data set [11] shares this target. In words: Agonist activity at PPARgamma in human HT29 cells assessed as reduction in TNFalpha-induced GROalpha gene expression in PPARgamma knockdown human HT29 cells at 10 uM after 48 hrs by real-time qPCR analysis. It counts as cell-based. Conditions: HT-29. In outline: as §2
The target is the same in data set [12]. In words: Agonist activity at PPARgamma in human HT29 cells assessed as reduction in TNFalpha-induced COX2 gene expression in PPARgamma knockdown human HT29 cells at 10 uM after 48 hrs by real-time qPCR analysis. Format: cell-based. The conditions noted are these: HT-29. In outline:
as §2

Data set [13] shares this target. In words: Agonist activity at PPARgamma in human HT29 cells assessed as reduction in TNFalpha-induced MIP3alpha gene expression in PPARgamma knockdown human HT29 cells at 10 uM after 48 hrs by real-time qPCR analysis. Format: cell-based. The conditions noted are these: HT-29. In outline:
as §2

Data set [14] has the same target. In words: Agonist activity at PPARgamma in human HT29 cells assessed as reduction in TNFalpha-induced MIP3alpha gene expression in at 10 uM after 48 hrs by ELISA. Format: cell-based. The conditions noted are these: HT-29. In short, it runs like this:
(§3)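 HT-29 cells in DMEM-F12 with 5% FBS, seeded a day ahead; 10 μM compound or 0.1% DMSO control for 48 h, then 1 ng/mL TNF-α for 6 h. Culture supernatants centrifuged at 4 °C, stored at −80 °C. Secreted MIP-3α/CCL20, IL-8 and GRO-α quantified by ELISA. Mean ± SD; compared with TNF-α alone.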
(ELISA stands for enzyme-linked immunosorbent assay.)

Data set [15] shares this target. In words: Agonist activity at PPARgamma in human HT29 cells assessed as reduction in TNFalpha-induced IL8 gene expression in at 10 uM after 48 hrs by ELISA. The conditions noted are these: HT-29. It counts as cell-based. In short, it runs like this: as §3
For data set [16] the target is unchanged. In words: Agonist activity at PPARgamma in human HT29 cells assessed as reduction in TNFalpha-induced GRO-alpha gene expression in at 10 uM after 48 hrs by ELISA. The conditions noted are these: HT-29. Format: cell-based. In short, it runs like this: as §3

The IC50 is the point on the concentration scale where inhibition reaches its midpoint. Regarding `COc1cc(CCc2ccccc2)c(C(=O)O)c(O)c1C/C=C(\C)CCC=C(C)C`, the Activity result with HT-29 [1] was “Non-toxic”. In addition, the IC50 in the data set with HT-29 [2] is 30.5 µM.
Regarding `COc1cc(CCc2ccccc2)c(C(=O)O)c(O)c1CC=C(C)C` [AMORFRUTIN A], the Activity result in the data set with HT-29 [3] was “Non-toxic”. The inhibition result in data set [4], in data set [5], in data set [6], in data set [7], in data set [12] and in data set [13] was “Active” throughout. In addition, the inhibition result in [8], in data set [9], in data set [10] and in data set [11] was “inactive” in each case. Further, the outcome in data set [14], in [15] and in [16] was Active. Also, the IC50 in the data set with HT-29 [2] was found to be 50.8 µM.
